In the library only some 4% were active in any assay of this set; here they are far more common.
Mdm2-MdmX inh – disrupts the human Mdm2-MdmX interaction. O15151+Q00987. SaOS-2 split-luciferase Mdm2/MdmX complementation, luminescence. inhibition, % at 8 µM. hit rate 3% among 330,000;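 active = inhibition of at least 50% at 8 µM in the primary screen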
UPR CHOP act – activators of apoptotic arm of unfolded protein response (CHOP); CHO-CHOP luciferase reporter, UPR activation, luminescence; percent of tunicamycin response over DMSO baseline; activation, % at 10 µM; hit rate 0.34% among 330,000;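 active = at 10 µM dose, activation of 40% or more, normalized to positive control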;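 note: 100% = tunicamycin at 10 µg/mL and 0% = DMSO alone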
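System: CHO-CHOP luciferase reporter cell line | Buffer or medium: F12 medium containing 10% fetal bovine serum | Doses: One dose, 10 µM in 0.5% DMSO | Times: 6 h compound exposure at 37 °C after overnight seeding | Signal: Luciferase luminescence | Read-out: % activation vs tunicamycin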
Granule exo inh – lytic granule exocytosis inhibition; TALL-104 LAMP-1 surface exposure, flow cytometry; cells stimulated with thapsigargin and PMA; inhibition, % at 10 µM; hit rate 0.66% among 360,000;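 active = inhibition above about 55%, limit read from the data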
ABHD5-PLIN5 inh – blocks binding of human ABHD5 to perilipin-5; Split G. princeps luciferase complementation, luminescence, 4 h; inhibition, % at 4 µM; hit rate 0.78% among 360,000; AID 602281;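 active = inhibition above the mean inhibition across every tested compound plus 3 SD, cut at about 22% in these data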;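 note: 0% = DMSO only wells and the 100% control is not disclosed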
Target sequence (Q00G26 whole entry, looked up): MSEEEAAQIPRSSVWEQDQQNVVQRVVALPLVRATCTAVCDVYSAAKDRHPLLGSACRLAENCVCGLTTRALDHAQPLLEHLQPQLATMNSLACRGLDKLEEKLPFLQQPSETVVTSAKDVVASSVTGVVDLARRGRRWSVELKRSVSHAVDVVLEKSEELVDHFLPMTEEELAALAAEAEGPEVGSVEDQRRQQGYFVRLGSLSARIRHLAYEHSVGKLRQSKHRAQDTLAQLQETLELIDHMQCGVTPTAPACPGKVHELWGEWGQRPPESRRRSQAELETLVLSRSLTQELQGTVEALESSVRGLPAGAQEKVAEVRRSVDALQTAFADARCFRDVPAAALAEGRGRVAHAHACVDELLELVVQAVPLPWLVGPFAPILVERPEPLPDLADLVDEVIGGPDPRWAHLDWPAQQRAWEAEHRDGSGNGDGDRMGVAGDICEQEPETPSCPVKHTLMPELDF
Target sequence (Q8WTS1 whole entry, looked up): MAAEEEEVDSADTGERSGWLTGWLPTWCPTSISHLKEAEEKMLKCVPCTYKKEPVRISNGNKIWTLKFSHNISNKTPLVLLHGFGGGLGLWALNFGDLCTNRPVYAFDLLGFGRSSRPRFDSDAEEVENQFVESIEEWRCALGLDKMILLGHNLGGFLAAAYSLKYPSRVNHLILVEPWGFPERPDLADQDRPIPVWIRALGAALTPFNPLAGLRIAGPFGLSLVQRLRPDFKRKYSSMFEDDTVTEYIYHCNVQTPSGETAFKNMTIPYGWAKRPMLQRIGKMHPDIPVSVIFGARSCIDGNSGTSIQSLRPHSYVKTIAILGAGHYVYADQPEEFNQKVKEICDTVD
XBP1 UPR activ – activators of adaptive arm of unfolded protein response (XBP1); CHO-XBP1 luciferase reporter, IRE1-XBP1 UPR activation, luminescence; percent of tunicamycin response, DMSO as zero; activation, % at 20 µM; hit rate 0.33% among 330,000; AID 463104;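 active = versus positive control, 20 µM dose yields 30% or more activation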;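 note: 100% = tunicamycin at 10 µg/mL and 0% = DMSO only wells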
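Assay system: IRE1-XBP1 luciferase reporter CHO line. Input: 1000 cells/well. Buffer or medium: F12 with 10% serum. Doses: 20 µM, 1% DMSO. Times: overnight seeding at 37 °C, 6 h compound treatment at 37 °C. Technique: Steady-Glo luciferase glow luminescence, 10 min after reagent addition.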
Mdm2 MdmX conf – human Mdm2/MdmX binding inhibition, confirmed; shares compounds with Mdm2-MdmX inh; luminescent assay; inhibition, % at 8 µM; hit rate 55% among 10,000; in the data active = inhibition above about 40%
Full FLuc ctr – full-length luciferase inhibition in Mdm2/MdmX counter-screen; shares compounds with Mdm2-MdmX inh; hit rate 77% among 6,200; SaOS-2 full-length luciferase counterscreen, luminescence; inhibition, % at 8 µM;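 active = mean inhibition at 8 µM reaching about 37%, which flags the compound as non-specific, limit read from the data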;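 note: p53-null SaOS-2 cells with luciferase driven by a doxycycline-inducible promoter; compound on cells about two nights before reading with doxycycline added after day one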
The depositor's hits bear a star; · = not tested or not shown.

SMILES | Mdm2-MdmX inh | UPR CHOP act | Granule exo inh | ABHD5-PLIN5 inh | XBP1 UPR activ | Mdm2 MdmX conf | Full FLuc ctr
COc1ccccc1N1CCN(C(=O)C2CCCO2)CC1 (centres undefined) | 13 | 3 | -2 | 7 | 1 | · | ·
CC1(C)CC(=O)C(C2C3=C(CC(C)(C)CC3=O)Oc3ccccc32)=C(O)C1 (centres undefined) | 21 | 5 | 1 | -1 | -5 | · | ·
Cc1nc2ncccn2c1-c1csc(Nc2cccc(C(=O)O)c2)n1 | 5 | 1 | -1 | -14 | -3 | · | ·
Cc1nn2c(NCc3ccccn3)cc(C(C)C)nc2c1-c1ccccc1 | 64* | 10 | -38 | -8 | 6 | 41* | 29
CCCCCn1c(N)c(-c2nc3ccccc3s2)c2c([N+](=O)[O-])nn(C)c(=O)c21 | 87* | 12 | -3 | 15 | -3 | 2 | ·
CCC(=O)NC(c1ccco1)c1cc(Br)c2cccnc2c1O (centres undefined) | · | · | 6 | 3 | · | · | ·
CC1(C)CC(NC(=O)c2ccc(Cl)c(S(=O)(=O)N(Cc3ccccc3)c3ccccc3)c2)CC(C)(C)N1 | 99* | 4 | -2 | · | 6 | 93* | 48*
CCOC(=O)c1c(NC(=O)COC(=O)c2cnccn2)sc(C(=O)NC)c1C | 10 | 2 | 7 | 4 | 1 | · | ·
O=C(COc1ccc(-n2cnnn2)cc1)Nc1cc(Cl)cc(Cl)c1 | 67* | 2 | -1 | 15 | 1 | 34 | ·
CCOc1ccc(NC(=O)CCCOc2cc(=O)n(C)c3ccccc23)cc1 | 52* | 2 | 1 | -4 | 1 | 20 | ·
C(=N\Nc1ccc2ccccc2n1)/c1ccc2c(c1)OCCO2 | 69* | -8 | -1 | -3 | -10 | 79* | 98*
Cc1cc(OCC(=O)N2CCC[C@@H]2C(=O)O)c2c(C)c(C)c(=O)oc2c1 | 14 | -1 | -10 | -1 | -4 | · | ·
O=C(CN1C(=O)S/C(=C/C=C/c2ccccc2)C1=O)Nc1ccc(C(=O)O)cc1 | -10 | -1 | 3 | 20 | -1 | · | ·
CCOc1ccccc1NC(=O)COC(=O)CC(C)(C)CC1=NS(=O)(=O)c2ccccc2N1 | 42 | 0 | 0 | -7 | -5 | · | ·
Cc1cc(C2CCCCC2)n(O)c(=O)c1 | 74* | -2 | 2 | 9 | -1 | 58* | 32
CN1C(=O)/C(=C/c2cc(N=Nc3ccccc3)ccc2O)SC1=S | 92* | -1 | 8 | -8 | -1 | 47* | 53*
Cc1ccc2c(c1)-c1c(ssc1=S)C(C)(C)N2C(=O)c1ccco1 | 57* | 0 | -2 | -11 | 2 | 37 | ·
COc1ccc(Cn2c(=O)[nH]c3cc(C(=O)NCc4ccc5c(c4)OCO5)ccc3c2=O)cc1 | 65* | 1 | 4 | -1 | 20 | 29 | ·
Cc1cc(N2CCCC2)nc(-c2ccccc2O)n1 | -1 | 2 | -2 | -3 | -1 | · | ·
Cc1cccc(NCc2ccc(O)c3ncccc23)c1 | 77* | -2 | -3 | -10 | 5 | 74* | 43*
O=C(c1ccc(Br)cc1)N1CCN(Cc2ccccc2)CC1 | -5 | -1 | 6 | 9 | -2 | · | ·
CCCCNc1nc(NCc2ccccc2)nc2ccccc12 | · | · | 6 | 12 | · | · | ·
CCC(C(=O)Oc1c(C(C)C)cccc1C(C)C)c1ccccc1 (centres undefined) | 4 | 1 | -2 | -5 | -4 | · | ·
CC(=O)N1CCC2(CC1)C/C(=N\NC(=S)Nc1ccc(C)cc1)c1cc(O)ccc1O2 | 75* | 2 | -3 | -3 | -5 | 40* | 93*
Cc1ccc(Cn2c(N3CCN(CCO)CC3)nc3c2c(=O)n(C)c(=O)n3C)cc1 | 17 | 1 | 12 | 0 | -3 | · | ·
SMILES | Mdm2-MdmX inh | UPR CHOP act | Granule exo inh | ABHD5-PLIN5 inh | XBP1 UPR activ | Mdm2 MdmX conf | Full FLuc ctr
CCOC(=O)N1CCN(C(=O)c2cc(-c3ccncc3)nc3ccccc23)CC1 | 57* | 2 | -6 | 9 | -2 | 66* | 55*
FC(F)(F)c1nnc(-c2ccccc2)nc1Oc1ccc(Cl)cc1Cl | 32 | 3 | -2 | 1 | -4 | · | ·
CCN1CCN(c2cc(C)c3cc(NC(=O)c4cccc(OC)c4)ccc3n2)CC1 | 16 | 5 | 2 | 1 | 3 | · | ·
COc1cc(/C=C/CNC[C@H]2O[C@@H](n3ccc(N)nc3=O)[C@H](O)[C@@H]2O)ccc1O | · | · | 4 | -1 | · | · | ·
CCOc1ccccc1/C=N\Nc1cnn(Cc2ccccc2)c(=O)c1Cl | 53* | -1 | 12 | -3 | -3 | 24 | ·
COc1cc2sc(NC(=O)c3ccco3)nc2cc1Cl | 64* | -1 | -2 | 3 | 4 | -56 | ·
O=C(Nc1cccc(C(=O)O)c1)/C(=C/c1ccc([N+](=O)[O-])cc1)NC(=O)c1ccccc1 | 13 | -2 | -3 | 3 | -5 | · | ·
O=C(CCCC(=O)Nc1cccc(Br)c1)N/N=C/c1cc([N+](=O)[O-])ccc1O | 74* | 0 | 19 | 2 | -6 | 35 | ·
Cc1ccc([N+](=O)[O-])cc1N(CC(=O)Nc1ccc(S(=O)(=O)Nc2cccc(C(F)(F)F)c2)cc1)S(C)(=O)=O | 55* | 7 | 32 | 21 | -1 | 45* | 39*
CCOC(=O)/C(=C\c1cccnc1)C(=O)c1cc(C(C)=O)c(Nc2ccccc2)s1 | 97* | -11 | 60* | 90* | -15 | 99* | 52*
CCOCCCN(C(=O)CNC(=O)c1ccco1)C(C(=O)NC1CCCC1)c1cccc(OC)c1 (centres undefined) | -31 | 2 | -5 | -5 | -3 | · | ·
Oc1ccccc1-c1nnc(SCCN2CCOCC2)n1Cc1ccccc1 | 69* | 0 | -2 | 1 | 0 | 19 | ·
O=C1C2C3C=CC(CNS(=O)(=O)c4ccccc4[N+](=O)[O-])(O3)C2C(=O)N1c1ccccc1 (centres undefined) | 8 | -1 | 54 | 16 | -5 | · | ·
Cn1cc([N+](=O)[O-])c(C(=O)Nc2ccc(-c3nc4ccccc4o3)cc2)n1 | 52* | 9 | 0 | 2 | 2 | 49* | 43*
Cc1ccc(CS(=O)Cc2ccc(C(=O)N3CCN(c4cccc(C)c4C)CC3)o2)cc1 (centres undefined) | · | · | -6 | -4 | · | · | ·
O=C1/C(=C\c2ccccc2)SC(=S)N1CCC(=O)N1CCCCC1CCO (centres undefined) | 72* | 3 | -1 | -1 | -2 | 3 | ·
COC(=O)c1cccc2c1-c1ccccc1/C2=N/O | 84* | -1 | 0 | -7 | 2 | 76* | 37*
CC(=O)Nc1ccc(NC(=O)CSc2nc3ccccc3c(=O)n2CCCN2CCOCC2)cc1 | 5 | 0 | 20 | -6 | -2 | · | ·
CCCC(=O)N=C1SC2CS(=O)(=O)CC2N1c1ccc(-c2nc3ccc(C)cc3s2)cc1 (centres undefined) | 73* | 18 | -5 | 5 | 65* | -110 | ·

Screening data (PubChem BioAssay)
